Assay results collected from several papers.
Protocols differ between the studies behind these lines.
Organism: Nakaseomyces glabratus
Read-out: microbial growth

CCCCCOc1c(OC)cc(NC(C)CCCNC(=O)C(N)C(C)CC)c2nc(C(C)(C)C)ccc12 (centres unmarked)
MIC (broth dilution; ATCC90030): > 20 µg/mL

OC(Cn1cncn1)(Cn1cncn1)c1ccc(F)cc1F
MIC (broth dilution; MY1381): 8 µg/mL

CCCCCCCCCCCCCCN1CCNCC1
MIC (broth dilution; ATCC2001; 48 h): 0.975 µg/mL

C[C@@H]1[C@H](O)[C@@H](C)/C=C/C=C/C=C/C=C/C=C/C=C/C=C/[C@H](O[C@@H]2O[C@H](C)[C@@H](O)[C@H](N)[C@@H]2O)C[C@@H]2O[C@](O)(C[C@@H](O)C[C@@H](O)[C@H](O)CC[C@@H](O)C[C@@H](O)CC(=O)O[C@H]1C)C[C@H](O)[C@H]2C(=O)O
MIC (broth dilution; ATCC90030): 0.63 µg/mL

OC(CNCCN1CCOCC1)(Cn1cncn1)c1ccc(F)cc1F (centres unmarked)
MIC (broth dilution; ATCC2001; 48 h): 31.3 µg/mL

C[C@@H]1[C@H](O)[C@@H](C)/C=C/C=C/C=C/C=C/C=C/C=C/C=C/[C@H](O[C@@H]2O[C@H](C)[C@@H](O)[C@H](N)[C@@H]2O)C[C@@H]2O[C@](O)(C[C@@H](O)C[C@@H](O)[C@H](O)CC[C@@H](O)C[C@@H](O)CC(=O)O[C@H]1C)C[C@H](O)[C@H]2C(=O)O
MIC (ATCC90030): 0.68 µM

OC(Cn1cncn1)(Cn1cncn1)c1ccc(F)cc1F
MIC (clinical isolate): 4 µg/mL

C[C@@H]1[C@H](O)[C@@H](C)/C=C/C=C/C=C/C=C/C=C/C=C/C=C/[C@H](O[C@@H]2O[C@H](C)[C@@H](O)[C@H](N)[C@@H]2O)C[C@@H]2O[C@](O)(C[C@@H](O)C[C@@H](O)[C@H](O)CC[C@@H](O)C[C@@H](O)CC(=O)O[C@H]1C)C[C@H](O)[C@H]2C(=O)O
MIC (broth dilution): 1.25 µg/mL

COc1cc(-c2ccc(C(C)(C)C)cc2)cc(C(C)C#Cc2c(C)nc(N)nc2N)c1 (centres unmarked)
MIC (resazurin): 207 µg/mL

CCCCCCCCCCN1CCNCC1
MIC (broth dilution; ATCC2001; 48 h): 7.8 µg/mL

COc1cc(NC(C)CCCN)c2nc(C(C)(C)C)ccc2c1Oc1ccc(Cl)c(Cl)c1 (centres unmarked)
MIC (broth dilution; ATCC90030): 20 µg/mL

Fc1ccc(C2(Cn3cncn3)CO2)c(F)c1 (centres unmarked)
MIC (broth dilution; ATCC2001; 48 h): > 31.3 µg/mL

CCC(C#Cc1c(C)nc(N)nc1N)c1cc(OC)c(OC)c(OC)c1 (centres unmarked)
MIC (resazurin): 89 µg/mL

CCCCCCCCOc1c(OC)cc(NC(C)CCCNC(=O)C2CCCN2)c2nc(C(C)(C)C)ccc12 (centres unmarked)
MIC (broth dilution; ATCC90030): 20 µg/mL
